# Measurements as given in ChEMBL document CHEMBL1177657, “Design and synthesis of novel hydroxyalkylaminomethylchromones for their IL-5 inhibitory activity” (Bioorg Med Chem, 2010).
# Values joined by “and” are separate entries in the source; they are usually repeats but may differ in a detail not shown here. Identical values can stand only once.
# How the values were obtained:
# Assay type in all cases: cell-based
# Interleukin-5 = target: T1, Interleukin-5 (Mus musculus, UniProt P04401); test: Inhibition of interleukin-5 in mouse Y16 cells
# T1 sequence (P04401 whole entry): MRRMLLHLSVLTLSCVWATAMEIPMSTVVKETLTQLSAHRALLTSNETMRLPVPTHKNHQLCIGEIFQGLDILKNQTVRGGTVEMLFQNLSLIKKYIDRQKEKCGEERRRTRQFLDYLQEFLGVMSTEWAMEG
# Summary of the method: (§1)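 IL-5-dependent mouse pro-B Y16 cells were incubated with 3 units/mL mIL-5 for 48 h, with or without test sample. Cell metabolism was then read with the tetrazolium salt WST-1 as an index of proliferation.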
# [1] = target: T2, Interleukin-5 (Mus musculus) (UniProt P04401); test: Inhibition of interleukin-5 in mouse Y16 cells at 30 uM; summary of the method: as §1
# T2 sequence (whole entry): T1 sequence (P04401 whole entry)
# [2] = target: T2, Interleukin-5 (Mus musculus); test: Inhibition of interleukin-5 in mouse Y16 cells at 50 uM; summary of the method: as §1
SMILES,IC50 (Interleukin-5),inhibition [1],inhibition [2]
O=c1c(CNCCCO)coc2cccc(OCC3CCCCC3)c12,> 50 µM,15%,
O=c1c(CNCc2ccc(O)cc2)coc2cccc(OCC3CCCCC3)c12,28.5 µM,50%,
CC(C)(C)C(CO)NCc1coc2cccc(OCC3CCCCC3)c2c1=O (centres undefined),26.2 µM,65%,
O=c1c(CNCc2ccccc2)coc2cccc(OCC3CCCCC3)c12,> 50 µM,32%,
CCCC(CO)NCc1coc2cccc(OCC3CCCCC3)c2c1=O (centres undefined),> 50 µM,13%,
COc1ccc(CNCc2coc3cccc(OCC4CCCCC4)c3c2=O)cc1,> 30 µM,43%,
O=c1c(CNc2ccc(O)cc2)coc2cccc(OCC3CCCCC3)c12,27.3 µM,57%,
O=c1c(-c2ccc(O[C@@H]3O[C@H](CO)[C@@H](O)[C@H](O)[C@H]3O)cc2)coc2cc(O)cc(O)c12 [SOPHORICOSIDE],1.4 µM and 10.6 µM,,79.1%
CC(C)(CO)NCc1coc2cccc(OCC3CCCCC3)c2c1=O,26.4 µM,63%,
COc1ccc(NCc2coc3cccc(OCC4CCCCC4)c3c2=O)cc1,> 50 µM,31%,

# Continued, values first:
IC50 (Interleukin-5),inhibition [1],inhibition [2],SMILES
17.3 µM,93%,,O=c1c(CNC(CO)CC2CCCCC2)coc2cccc(OCC3CCCCC3)c12 (centres undefined)
> 50 µM,30%,,O=c1c(CNC(CCO)c2ccccc2)coc2cccc(OCC3CCCCC3)c12 (centres undefined)
> 50 µM,14%,,O=c1c(CNc2ccccc2)coc2cccc(OCC3CCCCC3)c12
> 50 µM,20%,,O=c1c(CNCCCCCO)coc2cccc(OCC3CCCCC3)c12
18.5 µM,88%,,O=c1c(CNC(CO)c2ccccc2)coc2cccc(OCC3CCCCC3)c12 (centres undefined)
25.7 µM,72%,,O=c1c(CNC(CO)Cc2ccccc2)coc2cccc(OCC3CCCCC3)c12 (centres undefined)
> 50 µM,13%,,O=c1c(CNCCO)coc2cccc(OCC3CCCCC3)c12
